Sampled rows, rich in hits. Any-hit rate of the full collection: about 5.1%.
APP 5'UTR act = activates APP 5'UTR luciferase reporter | SH-SY5Y APP 5'UTR luciferase reporter, luminescence; zero percent = DMSO vehicle wells | activation, % at 2 µM | 1% of 190,000 active | AID 1276;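 active = activation above a set limit, based on mean plus 3 SD of controls, cut at about 140% in these data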
STAT1 activator = activators of IFN-gamma induced STAT1 signaling; NIH 3T3 STAT1-luciferase reporter, luminescence; 100% = IFN-gamma alone, no compound; activation (% of control), % at 5.5 µM; 2.6% of 200,000 active;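 active = activation above the screen-wide mean activation plus 3 SD, cut at about 130% in these data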
STAT3 blocker = inhibitors of IL-6 induced STAT3 signaling. 0.89% of 190,000 active. AID 862. inhibition, % at 5.5 µM. U3A cells, IL-6 STAT3-luciferase reporter, luminescence; host cell line lacks STAT1;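 active = inhibition above the mean inhibition across all screened compounds plus 3 SD, cut at about 44% in these data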
NF-kB neuron act = NF-kB expression increase, human neuronal cells. NF-kB reporter expression; active compounds read high. fold change at 12.5 µM. 1.6% of 190,000 active. AID 1239; in the data active = fold change above about 3.3
STAT1 blocker = inhibitors of IFN-gamma induced STAT1 signaling. NIH 3T3 STAT1-luciferase reporter, luminescence. inhibition, % at 5.5 µM. 0.35% of 200,000 active. AID 920;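 active = inhibition above a set limit, the mean inhibition across all tested compounds plus 3 SD, cut at about 34% in these data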
STAT3 activator = increases IL-6 driven STAT3 reporter signal. U3A cells, IL-6 STAT3-luciferase reporter, luminescence; 100% = signal with IL-6 EC80 alone. activation (% of control), % at 5.6 µM. 0.91% of 190,000 active;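 active = activation above the screen-wide mean of compound activation plus 3 SD, cut at about 130% in these data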
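Test system: Human STAT1-deficient U3A cells with stable STAT3-luciferase reporter | Also added: Interleukin-6, 33 ng/mL | Timing: Compound pre-incubation 1 h before IL-6, then 6 h stimulation at 37 °C | Technique: Luciferase reporter luminescence | Read-out: Percent of IL-6-only median luminescence | Benchmarks: IL-6-only wells as 100% reference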
STAT1 activ conf = STAT1 activation, confirmation assay; shares compounds with STAT1 activator; NIH 3T3 STAT1-luciferase reporter, IFN-gamma potentiation, luminescence; 100% = IFN-gamma EC80 alone, no compound; activation (% of control), % at 5.7 µM; 97% of 1,200 active; AID 1262;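 active = activation above a set limit carried over from the earlier primary STAT1 screen, cut at about 140% in these data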
NFkB act STAT1ct = activates NF-kappaB, counter-screen to STAT1 activators; shares compounds with STAT1 activator; HEK293T NF-kB luciferase reporter, TNF-alpha stimulated, luminescence; 100% = TNF-alpha with vehicle only; activation (% of control), % at 5.7 µM; 43% of 1,200 active; AID 1306;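 active = activation above the mean of solvent-only control wells plus 3 SD, set per campaign, cut at about 130% in these data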;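 note: TNF-alpha given at a submaximal dose yielding about 80% of full reporter signal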
STAT3 act STAT1c = human STAT3 activation in STAT1 activator counter-screen; shares compounds with STAT1 activator; activation (% of control), % at 5.7 µM; U3A cells STAT3-luciferase reporter, IL-6, luminescence; cells lack STAT1; 100 = IL-6 alone, no compound effect; 46% of 1,200 active;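 active = activation above the solvent-only control well mean plus 3 SD, set per plate batch, cut at about 110% in these data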;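 note: higher means more STAT3 reporter activation so hits are non-selective activators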
Numbers stand for hits; i = inactive; nt = no result shown.

SMILES | APP 5'UTR act | STAT1 activator | STAT3 blocker | NF-kB neuron act | STAT1 blocker | STAT3 activator | STAT1 activ conf | NFkB act STAT1ct | STAT3 act STAT1c
c1ccc(OCc2cc(-c3ccccc3)no2)cc1 | i | 152 | i | i | i | i | 169 | i | i
CCOC(=O)CSc1nc2cc3c(cc2cc1C#N)OCCO3 | 181 | 174 | i | i | i | i | 293 | 143 | 123
Cc1ccc(C(=O)c2cc3ccccc3o2)cc1 | 148.4 | 156.8 | i | 3.9 | i | i | 195.5 | 139.3 | i
CCC(C)(C)NC(=O)/C=C/c1cnc2ccccc2n1 | i | i | i | i | i | i | nt | nt | nt
CCc1ccc(-c2cc(N)n(-c3ccccc3)n2)cc1 | 242 | 172 | i | 11 | i | i | 195 | 146 | i
COc1ccc(C(=O)Nc2ccccc2NC(=O)c2ccco2)cc1OC | i | i | i | i | i | i | nt | nt | nt
CN(C)/C=C/C(=O)c1ccc(Br)s1 | i | i | i | i | i | i | nt | nt | nt
Cc1cc(C)c(NC(=O)c2cc(C(=O)O)ccc2C(=O)O)c([N+](=O)[O-])c1 | i | i | i | i | i | i | nt | nt | nt
Cc1ncsc1C(=O)Nc1nc2c(s1)CC(C)CC2 (stereo unspecified) | i | 151.9 | i | 4.64 | i | i | 178.5 | i | i
CCOC(=O)c1cnc(SCCc2ccccc2)nc1N | 190 | 165 | i | 6.9 | i | i | 189 | i | 119
Nc1nc(-c2ccc(Cl)cc2)nnc1-c1ccc(Br)cc1 | 194 | 165 | i | 3.8 | i | i | 191 | 143 | i
CC(O)c1nc2ccccc2n1CC(=O)N1CCN(c2ccccc2)CC1 (stereo unspecified) | i | i | i | i | i | i | nt | nt | nt
CC(=O)Nc1nc(-c2ccccc2)ns1 | i | i | i | i | i | i | nt | nt | nt
Fc1cccc(NCc2ccoc2)c1 | i | i | i | i | i | i | nt | nt | nt
CCOC(=O)c1[nH]c2ccccc2c1NC(=O)C(CC)CC | i | i | i | i | i | i | nt | nt | nt
O=C(Nc1ccc2c(c1)OCCO2)c1ccc(Br)s1 | 198 | 184 | i | 11 | i | i | 255 | i | i
COc1ccc(-c2csc(N3C(=O)CNC3=S)n2)cc1 | 204 | 179 | i | 5.3 | i | i | 260 | i | i
Cn1c(N)c(C(=O)Nc2ccc3ccccc3c2)sc1=S | 143 | 172 | i | i | i | i | 204 | i | i
O=C(Nc1nc(-c2ccc3c(c2)OCCO3)cs1)C1CCCC1 | 173 | 156 | i | 6.6 | i | i | 188 | 134 | 121
COc1ccc(Nc2nnc(-c3ccc(N4CCOCC4)c([N+](=O)[O-])c3)c3ccccc23)cc1 | i | i | i | i | i | i | nt | nt | nt
O=C(COC(=O)c1cccs1)Nc1nc(-c2ccccc2)cs1 | i | i | i | i | i | i | nt | nt | nt
Cc1c(Nc2cc(Cl)c3nonc3c2[N+](=O)[O-])c(=O)n(-c2ccccc2)n1C | i | 376 | i | i | i | i | 159 | i | i
CCOC(=O)CCSc1nc(-c2ccc3c(c2)OCO3)cc(C(F)(F)F)c1C#N | i | i | i | i | i | i | nt | nt | nt
COc1ccc(-c2csc(NC(=O)c3ccco3)n2)cc1 | 137.4 | 153.0 | i | 4.15 | i | i | 164.2 | i | i
O=C(CSc1nnc(-c2ccc(F)cc2)c2ccccc12)NCC1CCCO1 (stereo unspecified) | i | i | i | i | i | i | nt | nt | nt
SMILES | APP 5'UTR act | STAT1 activator | STAT3 blocker | NF-kB neuron act | STAT1 blocker | STAT3 activator | STAT1 activ conf | NFkB act STAT1ct | STAT3 act STAT1c
CCOC(=O)CSc1nc2cc3c(cc2cc1C#N)OCO3 | i | 155 | i | 4.1 | i | i | 223 | 144 | 115
Cc1cc(NCCN2CCOCC2)n2ncc(-c3ccccc3)c2n1 | i | 165.2 | i | i | i | i | 219.1 | 145.8 | 151.7
Cc1cc(C)cc(C(=O)N2CCN(c3ccccn3)CC2)c1 | i | i | i | i | i | i | nt | nt | nt
Cc1ccc(NC(=O)/C(C#N)=C/c2cccs2)c(C)c1 | i | 160 | i | 3.9 | i | i | 171 | 144 | i
CCc1ccc(C(=O)COC(=O)CCc2nc3ccccc3c(=O)[nH]2)cc1 | i | i | i | i | i | i | nt | nt | nt
CC1(c2ccc(C#N)cc2)NC(=O)N(CC(=O)Nc2cc(S(=O)(=O)N3CCOCC3)ccc2Cl)C1=O (stereo unspecified) | i | i | i | i | i | i | nt | nt | nt
O=C(O)c1ccc(N/N=C/c2ccc(F)c(F)c2)cc1 | 159 | 162 | i | 5.3 | i | i | 211 | i | 129
O=C(NCc1cccnc1)C(=O)Nc1nccs1 | i | i | i | i | i | i | nt | nt | nt
Cc1cc(C)nc(N(C#N)Cc2cccc3ccccc23)n1 | i | i | i | i | i | i | nt | nt | nt
COc1ccc(NC(=O)c2ccccc2C)c(OC)c1 | i | i | i | i | i | i | nt | nt | nt
N/C(=N\OC(=O)c1cccs1)c1ccccc1 | i | 156 | i | i | i | i | 161 | i | i
O=C(Nc1ccc2oc(-c3ccccc3Cl)nc2c1)c1ncn[nH]1 | i | 156.3 | i | 5.11 | i | i | 204.3 | i | 114.4
CNc1nc(N2CCc3ccccc32)ncc1F | i | 167.2 | i | 5.08 | i | i | 194.3 | 138.6 | 114.4
COc1cc(OC)cc(-c2nc3ccccc3c(=O)o2)c1 | i | i | i | i | i | i | nt | nt | nt
c1ccc2nc(-c3ccncc3)ccc2c1 | i | i | i | i | i | i | nt | nt | nt
FC(F)(F)c1cccnc1N1CCN(c2ncnc3nc[nH]c23)CC1 | i | i | i | i | i | i | nt | nt | nt
O=C(/C=C/c1ccc(Cl)cc1Cl)c1ccc[nH]1 | i | i | i | i | i | i | nt | nt | nt
Cc1oc(-c2ccc(-c3ccccc3)cc2)nc1CN(C)C1CCOC1 (stereo unspecified) | i | 165 | i | i | i | i | 192 | 144 | 117
COc1ccccc1C/C(N)=N/OC(=O)c1cccs1 | i | i | i | i | i | i | nt | nt | nt
Cc1ccc(-c2cc(N)n(-c3ccccc3)n2)cc1 | i | 154 | i | 4.7 | i | i | 173 | i | i
CCCCn1cnc2sc(-c3ccccc3)cc2c1=O | i | 162.4 | i | 5.89 | i | i | 218.1 | 149.9 | 111.1
C=C(C)CN(CC)C(=O)CCc1nnc(CCCc2ccccc2)o1 | i | 154 | i | i | i | i | 172 | i | 123
COc1ccc(N=c2sc3ccccc3n2C)cc1 | i | 151 | i | 5.6 | i | i | 208 | 135 | 111

Source: PubChem BioAssay (several laboratories)
